Data taken from ChEMBL document CHEMBL1139494, “In vitro and in vivo anti-leishmanial activity of triterpenoid saponins isolated from Maesa balansae and some chemical derivatives” (J Med Chem, 2005).
Converted amounts (≈) assume the structure as drawn.

Experiments:
MRC5 = assay: Cytotoxic concentration against human lung fibroblast MRC-5 cells; type: functional
How it was run: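 Human lung fibroblasts grown in MEM + 5% heat-inactivated FCS, about 5000 cells/well, exposed to compound in triplicate. Viability read after 7 days with Alamar Blue fluorescent dye and expressed as percent reduction versus untreated wells. CC50 estimated from log-concentration plot; value is mean of three replicates.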

Leishmania infantum [1] = assay: (§1) Inhibitory concentration against intracellular amastigotes of Leishmania infantum; type: functional
How it was run: (§2)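 Mouse peritoneal macrophages elicited by intraperitoneal 2% potato starch and harvested ~24 h later in RPMI-1640. Each well held 3 × 10^4 macrophages plus 3 × 10^5 parasites with compound, final 0.5–32 µg/mL, in triplicate. After 5 days at 37 °C, Giemsa-stained intracellular amastigotes counted microscopically, expressed as percent reduction vs untreated; mean of three replicates.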

Leishmania infantum [2] = assay: Lowest dose (single subcutaneous administration) causing >90% reduction of liveramastigotes of Leishmania infantum in mouse; type: functional
How it was run: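 Male BALB/c mice given 10^7 L. infantum amastigotes (from spleen of infected donor hamster) intravenously via lateral tail vein on day 0, three per group. Single subcutaneous dose in isotonic saline (filter-sterilized, diluted from 2 mg/mL stock) given day 0. At 7 days post-treatment, Giemsa-stained liver impression smears scored for amastigotes per liver cell.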

Leishmania infantum [3] = assay: as §1; type: functional, organism-based; how it was run: as §2
[4] = Leishmania infantum, read-out: IC50

Row | Molecule | IC90 (Leishmania infantum [1]) [µg/mL] | IC50 (Leishmania infantum [3]; [4]) [µg/mL] | IC50 (Leishmania infantum [3]) [µg/mL] | CC50 (MRC5) [µg/mL] | Dose (Leishmania infantum [2]) [mg/kg] | DOSE (Leishmania infantum [2]) [mg/kg]
1 | C/C=C(/C)C(=O)O[C@H]1[C@H](OC(=O)/C=C\c2ccccc2)[C@@]23C(CC1(C)C)[C@]1(CCC4[C@@]5(C)CC[C@H](O[C@@H]6OC(C(=O)O)[C@@H](O)C(O[C@@H]7OC(CO)[C@H](O)C(O)[C@@H]7OC7O[C@@H](C)C(O)[C@H](O)C7OC7O[C@@H](C)[C@H](O)C(O)[C@@H]7O)[C@@H]6O[C@@H]6OC(CO)[C@@H](O)C(O)[C@@H]6O)C(C)(C)C5CC[C@@]4(C)[C@]1(C)C[C@H]2O)O[C@@H]3O (stereo partly specified) | 0.094 (≈ 0.0622 µM) | 0.023 (≈ 0.0152 µM) |  | 0.5 (≈ 0.331 µM) | >0.8 | 
2 | C/C=C(/C)C(=O)O[C@H]1[C@H](OC(=O)/C=C/c2ccccc2)[C@@]23C(CC1(C)C)[C@]1(CCC4[C@@]5(C)CC[C@H](O[C@@H]6OC(C(=O)O)[C@@H](O)C(O[C@@H]7OC(CO)[C@H](O)C(O)[C@@H]7OC7O[C@@H](C)C(O)[C@H](O)C7OC7O[C@@H](C)[C@H](O)C(O)[C@@H]7O)[C@@H]6O[C@@H]6OC(CO)[C@@H](O)C(O)[C@@H]6O)C(C)(C)C5CC[C@@]4(C)[C@]1(C)C[C@H]2O)O[C@@H]3O (stereo partly specified) | 0.021 (≈ 0.0139 µM) | 0.014 (≈ 0.00926 µM) |  | 0.1 (≈ 0.0662 µM) | 0.4 | 
3 | CC(=O)O[C@@H]1C[C@]2(C)C(=CCC3[C@@]4(C)CC[C@H](O)C(C)(C)C4CC[C@]32C)C2CC(C)(C)[C@@H](OC(=O)c3ccccc3)[C@H](OC(=O)/C=C/c3ccccc3)[C@@]21C=O (stereo partly specified) | > 32 | > 32 |  | > 32 |  | 
4 | CC(=O)O[C@@H]1C[C@]2(C)[C@@]3(CCC4[C@@]5(C)CC[C@H](O[C@@H]6OC(C(=O)O)[C@@H](O)C(O[C@@H]7OC(CO)[C@H](O)C(O)[C@@H]7OC7O[C@@H](C)C(O)[C@H](O)C7OC7O[C@@H](C)[C@H](O)C(O)[C@@H]7O)[C@@H]6O[C@@H]6OC(CO)[C@@H](O)C(O)[C@@H]6O)C(C)(C)C5CC[C@]42C)O[C@H](O)[C@]12C3CC(C)(C)[C@@H](OC(=O)c1ccccc1)[C@@H]2OC(=O)/C=C/c1ccccc1 (stereo partly specified) | 0.125 (≈ 0.0793 µM) | 0.046 (≈ 0.0292 µM) |  | 8 (≈ 5.08 µM) | >0.8 | 
5 | C[C@@H]1[C@H](O)[C@@H](C)/C=C/C=C/C=C/C=C/C=C/C=C/C=C/[C@H](O[C@@H]2O[C@H](C)[C@@H](O)[C@H](N)[C@@H]2O)C[C@@H]2O[C@](O)(C[C@@H](O)C[C@@H](O)[C@H](O)CC[C@@H](O)C[C@@H](O)CC(=O)O[C@H]1C)C[C@H](O)[C@H]2C(=O)O [AMPHOTERICIN B] | 0.373 (≈ 0.404 µM) | 0.285 (≈ 0.308 µM) |  | > 32 | >10 | 
6 | C/C=C(/C)C(=O)O[C@H]1[C@H](OC(=O)/C=C\c2ccccc2)[C@@]2(C=O)C(CC1(C)C)C1=CCC3[C@@]4(C)CC[C@H](O)C(C)(C)C4CC[C@@]3(C)[C@]1(C)C[C@H]2O (stereo partly specified) | > 32 | 22 (≈ 31.4 µM) |  | > 32 |  | 
7 | C[C@@H]1OC(O[C@H]2C(O)[C@@H](O)C(CO)O[C@H]2OC2[C@H](O)C(C(=O)O)O[C@@H](O[C@H]3CC[C@@]4(C)C(CC[C@]5(C)C4CC[C@]46O[C@H](O)[C@]7(C4CC(C)(C)[C@@H](OC(=O)c4ccccc4)[C@@H]7OC(=O)/C=C/c4ccccc4)[C@H](O)C[C@]65C)C3(C)C)[C@H]2O[C@@H]2OC(CO)[C@@H](O)C(O)[C@@H]2O)C(OC2O[C@@H](C)[C@H](O)C(O)[C@@H]2O)[C@@H](O)C1O (stereo partly specified) | 0.012 (≈ 0.00782 µM) | 0.007 (≈ 0.00456 µM) |  | 0.5 (≈ 0.326 µM) | 0.2 | 
8 | C[C@@H]1OC(O[C@H]2C(O)[C@@H](O)C(CO)O[C@H]2OC2[C@H](O)C(C(=O)O)O[C@@H](O[C@H]3CC[C@@]4(C)C(CC[C@]5(C)C4CC[C@]46O[C@H](O)[C@]7(C4CC(C)(C)[C@@H](OC(=O)c4ccccc4)[C@@H]7OC(=O)CCc4ccccc4)[C@H](O)C[C@]65C)C3(C)C)[C@H]2O[C@@H]2OC(CO)[C@@H](O)C(O)[C@@H]2O)C(OC2O[C@@H](C)[C@H](O)C(O)[C@@H]2O)[C@@H](O)C1O (stereo partly specified) | 0.015 (≈ 0.00977 µM) | 0.009 (≈ 0.00586 µM) |  | 0.3 (≈ 0.195 µM) |  | 
9 | C[C@@H]1OC(O[C@H]2C(O)[C@@H](O)C(CO)O[C@H]2OC2[C@H](O)C(C(=O)O)O[C@@H](O[C@H]3CC[C@@]4(C)C(CC[C@]5(C)C4CC[C@]46O[C@H](O)[C@]7(C4CC(C)(C)[C@@H](O)[C@@H]7O)[C@H](O)C[C@]65C)C3(C)C)[C@H]2O[C@@H]2OC(CO)[C@@H](O)C(O)[C@@H]2O)C(OC2O[C@@H](C)[C@H](O)C(O)[C@@H]2O)[C@@H](O)C1O (stereo partly specified) | > 32 | > 32 |  | > 32 | >40 | 
10 | C/C=C(/C)C(=O)O[C@H]1[C@H](OC(=O)/C=C/c2ccccc2)[C@@]23C(CC1(C)C)[C@]1(CCC4[C@@]5(C)CC[C@H](O[C@@H]6OC(C(=O)O)[C@@H](O)C(O[C@@H]7OC(CO)[C@H](O)C(O)[C@@H]7OC7O[C@@H](C)C(O)[C@H](O)C7OC7O[C@@H](C)[C@H](O)C(O)[C@@H]7O)[C@@H]6O[C@@H]6OC(CO)[C@@H](O)C(O)[C@@H]6O)C(C)(C)C5CC[C@@]4(C)[C@]1(C)C[C@H]2OC(C)=O)O[C@@H]3O (stereo partly specified) | 0.125 (≈ 0.0805 µM) | 0.041 (≈ 0.0264 µM) |  | 8 (≈ 5.15 µM) | >0.8 | 
11 | CC=C(C)C(=O)O[C@H]1[C@H](OC(=O)/C=C/c2ccccc2)[C@@]2(C=O)C(CC1(C)C)C1=CCC3[C@@]4(C)CC[C@H](O)C(C)(C)C4CC[C@@]3(C)[C@]1(C)C[C@H]2O (stereo partly specified) | > 32 | > 32 |  | > 32 |  | 
12 | STIBOGLUCONATE [listing 2 of 2 here] | > 32 |  |  | > 32 |  | > 40

Now from value to molecule, other results behind:

Row | IC90 (Leishmania infantum [1]) [µg/mL] | IC50 (Leishmania infantum [3]; [4]) [µg/mL] | IC50 (Leishmania infantum [3]) [µg/mL] | Molecule | CC50 (MRC5) [µg/mL] | Dose (Leishmania infantum [2]) [mg/kg] | DOSE (Leishmania infantum [2]) [mg/kg]
13 | 0.031 (≈ 0.0202 µM) | 0.018 (≈ 0.0117 µM) |  | C[C@@H]1OC(O[C@H]2C(O)[C@@H](O)C(CO)O[C@H]2OC2[C@H](O)C(C(=O)O)O[C@@H](O[C@H]3CC[C@@]4(C)C(CC[C@]5(C)C4CC[C@]46O[C@H](O)[C@]7(C4CC(C)(C)[C@@H](OC(=O)c4ccccc4)[C@@H]7OC(=O)/C=C\c4ccccc4)[C@H](O)C[C@]65C)C3(C)C)[C@H]2O[C@@H]2OC(CO)[C@@H](O)C(O)[C@@H]2O)C(OC2O[C@@H](C)[C@H](O)C(O)[C@@H]2O)[C@@H](O)C1O (stereo partly specified) | 0.5 (≈ 0.326 µM) | 0.8 | 
14 | > 32 | > 32 |  | CC1(C)CC2C3=CCC4[C@@]5(C)CC[C@H](O)C(C)(C)C5CC[C@@]4(C)[C@]3(C)C[C@@H](O)[C@@]2(C=O)[C@@H](OC(=O)/C=C\c2ccccc2)[C@@H]1OC(=O)c1ccccc1 (stereo partly specified) | > 32 |  | 
15 |  |  | 5.6 | STIBOGLUCONATE [listing 1 of 2 here] |  |  | 
16 | > 16 | 8 (≈ 11.1 µM) |  | CC1(C)CC2C3=CCC4[C@@]5(C)CC[C@H](O)C(C)(C)C5CC[C@@]4(C)[C@]3(C)C[C@@H](O)[C@@]2(C=O)[C@@H](OC(=O)/C=C/c2ccccc2)[C@@H]1OC(=O)c1ccccc1 (stereo partly specified) | 32 (≈ 44.3 µM) | >40 | 
17 | 0.03 (≈ 0.0198 µM) | 0.018 (≈ 0.0119 µM) |  | C/C=C(/C)C(=O)O[C@H]1[C@H](OC(=O)CCc2ccccc2)[C@@]23C(CC1(C)C)[C@]1(CCC4[C@@]5(C)CC[C@H](O[C@@H]6OC(C(=O)O)[C@@H](O)C(O[C@@H]7OC(CO)[C@H](O)C(O)[C@@H]7OC7O[C@@H](C)C(O)[C@H](O)C7OC7O[C@@H](C)[C@H](O)C(O)[C@@H]7O)[C@@H]6O[C@@H]6OC(CO)[C@@H](O)C(O)[C@@H]6O)C(C)(C)C5CC[C@@]4(C)[C@]1(C)C[C@H]2O)O[C@@H]3O (stereo partly specified) | 0.6 (≈ 0.396 µM) |  | 
18 | > 32 | > 32 |  | C/C=C(/C)C(=O)O[C@H]1[C@H](OC(=O)/C=C/c2ccccc2)[C@@]2(C=O)C(CC1(C)C)C1=CCC3[C@@]4(C)CC[C@H](O)C(C)(C)C4CC[C@@]3(C)[C@]1(C)C[C@H]2OC(C)=O (stereo partly specified) | > 32 |  | 
